The results in this text go back to ChEMBL document CHEMBL3045123, “Isolation and identification of antifungal fatty acids from the basidiomycete Gomphus floccosus” (J Agric Food Chem, 2008).

Activity calls are given as the source filed them. The rule behind the calls is not given here. Some results are limits rather than exact numbers.

The test system of assay [1] is Colletotrichum fragariae. Put plainly: Antifungal activity against Colletotrichum fragariae assessed as inhibition of fungal growth at 80 ug measured after 4 to 5 days by direct bioautography. Format: functional. Conditions: read-out: DIZ. Summed up:
(§1)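 For TLC direct bioautography, developed plates were sprayed with a conidial suspension of the test fungus. Plates were incubated in a moisture chamber at 26 °C with a 12 h photoperiod. Zones of growth inhibition were measured as diameters 4-5 days after treatment and reported as mean zone dimensions (mm) ± SD.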

For assay [2], the system named is Colletotrichum gloeosporioides. The assay is described as follows: Antifungal activity against Colletotrichum gloeosporioides assessed as inhibition of fungal growth measured after 48 hr by 96-well microdilution assay. The assay is classed as functional, organism-based. An outline of the steps: (§2)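 Conidia were harvested from 7-10 day PDA cultures grown at 24 °C with a 12 h photoperiod, filtered through Miracloth, and set to 1.0 × 10^6 conidia/mL by A625. Six-point microdilution broth format used final concentrations of 1, 3.3, 10, 33, 100 and 333 µM, with captan as standard. Growth was read at A620 at 0-72 h (Phomopsis also 120 and 144 h). Two experiments were pooled; IC50 was taken as 50% growth reduction.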
In general terms: Dilution methods test growth across graded concentrations, often in twofold steps.

Assay [3] relates to Colletotrichum gloeosporioides. The assay is described as follows: Growth stimulation of Colletotrichum gloeosporioides up to 100 uM after 24 to 72 hr by 96-well microdilution assay. Format: functional, organism-based. An outline of the steps:
as §2

Assay [4] concerns Colletotrichum gloeosporioides. Put plainly: Antifungal activity against Colletotrichum gloeosporioides assessed as inhibition of fungal growth at 20 ug measured after 4 to 5 days by direct bioautography. The assay is classed as functional. Conditions: read-out: DIZ. Summed up:
as §1

Assay [5] concerns Phomopsis obscurans. The assay is described as follows: Antifungal activity against Phomopsis obscurans assessed as inhibition of fungal growth measured after 144 hr by 96-well microdilution assay. Format: functional, organism-based. Conditions: Paraphomopsis obscurans. An outline of the steps: as §2
Assay [6] deals with Botrytis cinerea. Put plainly: Antifungal activity against Botryotinia fuckeliana assessed as inhibition of fungal growth measured after 48 hr by 96-well microdilution assay. Format: functional, organism-based. An outline of the steps: as §2
The test system of assay [7] is Colletotrichum acutatum. Put plainly: Antifungal activity against Colletotrichum acutatum assessed as inhibition of fungal growth measured after 48 hr by 96-well microdilution assay. Format: functional, organism-based. An outline of the steps:
as §2

In assay [8] the test system is Phomopsis obscurans. Put plainly: Antifungal activity against Phomopsis obscurans assessed as inhibition of fungal growth measured after 120 hr by 96-well microdilution assay. Format: functional, organism-based. Conditions: Paraphomopsis obscurans. An outline of the steps:
as §2

For assay [9], the system named is Colletotrichum fragariae. The assay is described as follows: Antifungal activity against Colletotrichum fragariae assessed as inhibition of fungal growth measured after 72 hr by 96-well microdilution assay. Format: functional, organism-based. An outline of the steps:
as §2

In assay [10] the test system is Colletotrichum acutatum. Put plainly: Antifungal activity against Colletotrichum acutatum assessed as inhibition of fungal growth at 80 ug measured after 4 to 5 days by direct bioautography. Conditions: read-out: DIZ. Format: functional. An outline of the steps:
as §1

Assay [11] deals with Colletotrichum acutatum. Put plainly: Antifungal activity against Colletotrichum acutatum assessed as inhibition of fungal growth measured after 72 hr by 96-well microdilution assay. The assay is classed as functional, organism-based. Summed up:
as §2

Assay [12] deals with Colletotrichum fragariae. The assay is described as follows: Growth stimulation of Colletotrichum fragariae at 333 uM after 24 to 72 hr by 96-well microdilution assay. Format: functional, organism-based. Summed up: as §2
Assay [13] concerns Fusarium oxysporum. Put plainly: Antifungal activity against Fusarium oxysporum assessed as inhibition of fungal growth measured after 48 hr by 96-well microdilution assay. The assay is classed as functional, organism-based. Summed up: as §2
Assay [14] has as its system Colletotrichum gloeosporioides. The assay is described as follows: Antifungal activity against Colletotrichum gloeosporioides assessed as inhibition of fungal growth at 80 ug measured after 4 to 5 days by direct bioautography. Conditions: read-out: DIZ. The assay is classed as functional. Summed up: as §1
Assay [15] relates to Colletotrichum acutatum. Put plainly: Antifungal activity against Colletotrichum acutatum assessed as inhibition of fungal growth at 90 uM measured after 48 hr by 96-well microdilution assay. Format: functional. Conditions: read-out: GI. An outline of the steps:
(§3)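 Initial three-point microdilution broth screen at final concentrations of 45, 90 and 135 µM, each in duplicate, against a conidial suspension adjusted photometrically to 1.0 × 10^6 conidia/mL. Growth was read as A620 at 0, 24, 48 and 72 h. Percent inhibition/stimulation means were pooled from two experiments replicated in time.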

For assay [16], the system named is Colletotrichum gloeosporioides. Put plainly: Antifungal activity against Colletotrichum gloeosporioides assessed as inhibition of fungal growth measured after 72 hr by 96-well microdilution assay. The assay is classed as functional, organism-based. An outline of the steps:
as §2

Assay [17] has as its system Colletotrichum acutatum. Put plainly: Antifungal activity against Colletotrichum acutatum assessed as inhibition of fungal growth at 20 ug measured after 4 to 5 days by direct bioautography. The assay is classed as functional. Conditions: read-out: DIZ. An outline of the steps: as §1
For assay [18], the system named is Colletotrichum fragariae. Put plainly: Antifungal activity against Colletotrichum fragariae assessed as inhibition of fungal growth measured after 48 hr by 96-well microdilution assay. Format: functional, organism-based. An outline of the steps: as §2
The subject of assay [19] is Colletotrichum acutatum. The assay is described as follows: Antifungal activity against Colletotrichum acutatum assessed as inhibition of fungal growth at 90 uM measured after 72 hr by 96-well microdilution assay. Format: functional. Conditions: read-out: GI. An outline of the steps:
as §3

Assay [20] has as its system Phomopsis viticola. The assay is described as follows: Antifungal activity against Phomopsis viticola assessed as inhibition of fungal growth measured after 120 hr by 96-well microdilution assay.
The test system of assay [21] is Fusarium oxysporum. The assay is described as follows: Antifungal activity against Fusarium oxysporum assessed as inhibition of fungal growth measured after 72 hr by 96-well microdilution assay. Format: functional, organism-based. An outline of the steps: as §2
The test system of assay [22] is Colletotrichum fragariae. Put plainly: Antifungal activity against Colletotrichum fragariae assessed as inhibition of fungal growth at 20 ug measured after 4 to 5 days by direct bioautography. Format: functional. Conditions: read-out: DIZ. An outline of the steps:
as §1

Assay [23] relates to Phomopsis viticola. The assay is described as follows: Antifungal activity against Phomopsis viticola assessed as inhibition of fungal growth measured after 144 hr by 96-well microdilution assay.
Assay [24] relates to Botrytis cinerea. Put plainly: Antifungal activity against Botryotinia fuckeliana assessed as inhibition of fungal growth measured after 72 hr by 96-well microdilution assay. The assay is classed as functional, organism-based. Summed up:
as §2

The subject of assay [25] is Fusarium oxysporum. Put plainly: Growth stimulation of Fusarium oxysporum at 333 uM after 24 to 72 hr by 96-well microdilution assay. The assay is classed as functional, organism-based. An outline of the steps:
as §2

For assay [26], the system named is Colletotrichum gloeosporioides. Put plainly: Growth stimulation of Colletotrichum gloeosporioides at 333 uM after 24 to 72 hr by 96-well microdilution assay. The assay is classed as functional, organism-based. An outline of the steps: as §2
For assay [27], the system named is Colletotrichum fragariae. Put plainly: Growth stimulation of Colletotrichum fragariae up to 100 uM after 24 to 72 hr by 96-well microdilution assay. The assay is classed as functional, organism-based. An outline of the steps:
as §2

Turning to `CCCCC/C=C\C=C\[C@@H](O)CCCCCCCC(=O)O`, the zone of inhibition at 80 µg/disc in assay [1] turned out to be 10 mm; in [10], 19 mm; in [14] it was 7 mm. For the same compound, the half-inhibitory concentration (IC50) is greater than 333 µM in assay [2]; greater than 333 µM in assay [6]; greater than 333 µM in assay [7]; 10 µM in assay [8]; greater than 333 µM in [9]; greater than 333 µM in assay [11]. In addition, the IC50 in [13] is greater than 333 µM; in assay [16], greater than 333 µM; in [18], greater than 333 µM; in assay [20] it was greater than 333 µM; in [21], greater than 333 µM; in assay [23] it was 100 µM. The 50% inhibitory concentration (IC50) in assay [24] was greater than 333 µM. Also, the outcome in [3], in assay [25] and in assay [27] was Active. The zone of inhibition at 20 µg/disc in [4] was 3 mm; in assay [17], 5 mm; in assay [22] it was 6 mm. Also, the “growth inhibition (GI)” value in assay [5] and in [23] was “Dose-dependent effect” throughout. Also, the result in assay [12] and in [26] was inactive. Besides, the inhibition of growth at 90 µM in assay [15] came out at 79%; in assay [19], 37%.

Regarding `CCCCCC(=O)/C=C\C=C\CCCCCCCC(=O)O`, the zone of inhibition at 80 µg/disc in assay [1] was 8 mm; in assay [10], 19 mm; in assay [14], 7 mm. For the same compound, the IC50 in assay [2] is greater than 333 µM; in [6], 120 µM; in assay [7], greater than 333 µM; in [8], 4.5 µM; in assay [9], 270 µM; in assay [11] it was greater than 333 µM. In addition, the 50% inhibitory concentration (IC50) in [13] was greater than 333 µM; in assay [16] it was greater than 333 µM; in assay [18], 160 µM; in [20] it was 115 µM; in [21], greater than 333 µM; in assay [23] it was 38 µM. For the same compound, the half-maximal inhibitory concentration (IC50) in assay [24] was greater than 333 µM. The figures for the zone of inhibition at 20 µg/disc in [4], in assay [17] and in [22] were 6 mm, 4 mm and 6 mm, respectively.

`O=C1C2CC=CCC2C(=O)N1SC(Cl)(Cl)Cl` (centres undefined) [CAPTAN]: the concentration for half-maximal inhibition (IC50) in assay [2] was found to be 2.1 µM; in assay [6], 1.4 µM; in assay [7] it was 2.5 µM; in assay [8] it was 1.1 µM; in assay [9], 3 µM; in assay [11], 5.2 µM. For the same compound, the IC50 was 2.8 µM in assay [13]; 4.7 µM in [16]; 1.6 µM in assay [18]; less than 1 µM in assay [20]; 16 µM in assay [21]; less than 1 µM in [23]. For the same compound, the concentration for half-maximal inhibition (IC50) in [24] came to 2.8 µM.

As for `CCCCC/C=C/C=C/C(=O)CCCCCCCC(=O)O`, the figures for the zone of inhibition at 80 µg/disc in [1], in [10] and in assay [14] were 6 mm, 17 mm and 7 mm, respectively. Also, the IC50 was greater than 333 µM in assay [2]; 90 µM in assay [6]; greater than 333 µM in assay [7]; 23 µM in assay [8]; greater than 333 µM in assay [9]; greater than 333 µM in assay [11]. Moreover, the concentration for half-maximal inhibition (IC50) in assay [13] is greater than 333 µM; in assay [16] it was greater than 333 µM; in [18], 91 µM; in [20], 110 µM; in [21] it was greater than 333 µM; in [23], 65 µM. In addition, in assay [24], the IC50 was greater than 333 µM. Also, the results for the zone of inhibition at 20 µg/disc in [4], in [17] and in assay [22] were 6 mm, 8 mm and 4 mm, respectively.

A word on the IC50: it is the concentration that gives 50% inhibition.
